ChEMBL document CHEMBL1148969, “Lanostanoid triterpenes from Laetiporus sulphureus and apoptosis induction on HL-60 human myeloid leukemia cells” (J Nat Prod, 2004)
Calls of active or inactive are those of the source. No cut-off for these calls is given here.

Columns and labels:
HL-60 [1] = assay: Cytotoxicity against human HL60 cells after 96 hrs by MTT assay; assay type: functional, cell-based; settings: for IC50: HL-60, 96 h
Outline: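 HL-60 promyelocytic leukemia cells; growth inhibition read by MTT; IC50 determined graphically for each experiment by curve fitting. Mean ± SEM of two independent experiments with three determinations each; ursolic acid as positive control.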

HL-60 [2] = assay: Induction apoptosis in human HL60 cells assessed as condensation of chromatin at 10 uM after 8 hrs by fluorescence microscopy; assay type: functional, cell-based
Outline: (§1)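 HL-60 cells cultured with or without 10 µM compound for 8 h, stained with Hoechst 33258; nuclei examined by fluorescence microscopy for chromatin condensation, shrinkage and apoptotic bodies.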

HL-60 [3] = assay: Induction apoptosis in human HL60 cells assessed as caspase 3 activity after 6 hrs; assay type: functional, cell-based
Outline: (§2)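 HL-60 cells given 10 µM for 6 h; lysates with equal protein incubated with colorimetric substrate DEVD-pNA, absorbance at 405 nm. Expressed as fold increase over untreated control; representative experiment in duplicate; etoposide 10 µM positive control.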

HL-60 [4] = assay: Induction apoptosis in human HL60 cells assessed as appearance of apoptotic bodies at 10 uM after 8 hrs by fluorescence microscopy; assay type: functional, cell-based; outline: as §1
HL-60 [5] = assay: Induction apoptosis in human HL60 cells assessed as cytochrome c release from mitochondria at 10 uM after 6 hrs by Western blot analysis; assay type: functional, cell-based
Outline: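 Cells treated 6 h at 10 µM; cytosolic fraction isolated and immunoblotted with monoclonal anti-cytochrome c (band near 15 kDa); β-actin loading control.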

HL-60 [6] = assay: Induction apoptosis in human HL60 cells assessed as […] DNA fragmentation at 30 uM after 16 hrs by electrophoresis; assay type: functional, cell-based
Outline: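 Cells treated 16 h at 30 µM; total cellular DNA extracted, run on 2% agarose gel, ethidium bromide stained and internucleosomal ladder viewed under UV; etoposide 3 µM positive control.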

HL-60 [7] = assay: Induction apoptosis in human HL60 cells assessed as appearance of apoptotic nuclei at 30 uM after 8 hrs by fluorescence microscopy; assay type: functional, cell-based
Outline: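 Cells exposed to 30 µM for 8 h, then Hoechst 33258 (bisbenzimide) stained; apoptotic nuclei counted by fluorescence microscopy. Mean ± standard error of one experiment in triplicate, repeated once separately; etoposide as positive control.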

HL-60 [8] = assay: Induction apoptosis in human HL60 cells assessed as PARP1 cleavage at 10 uM after 6 hrs by SDS-PAGE; assay type: functional, cell-based
Outline: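 After 6 h at 10 µM, equal protein from whole-cell lysates run on SDS-PAGE, blotted and probed with anti-PARP-1 monoclonal antibody detecting native 116 kDa and cleaved 85 kDa forms; etoposide positive control.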

HL-60 [9] = assay: Induction apoptosis in human HL60 cells assessed as caspase 3 activity at 10 uM after 6 hrs relative to control; assay type: functional; outline: as §2

Structure (SMILES)	Activity (HL-60 [1])	IC50 (HL-60 [1]) [µM]	Activity (HL-60 [2])	Activity (HL-60 [3])	Activity (HL-60 [4])	Activity (HL-60 [5])	Activity (HL-60 [6])	Activity (HL-60 [7])	Activity (HL-60 [8])	fold change (FC) (HL-60 [9])
CC(C)=CCC[C@@H](C(=O)O)[C@H]1C[C@H](O)[C@@]2(C)C3=C(CC[C@]12C)[C@@]1(C)CC[C@H](O)C(C)(C)[C@@H]1CC3	Dose-dependent effect	12	–	–	–	–	–	–	–	–
C=C(CC[C@@H](C(=O)O)[C@H]1C[C@H](O)[C@@]2(C)C3=C(CC[C@]12C)[C@@]1(C)CCC(=O)C(C)(C)[C@@H]1CC3)C(C)C	Dose-dependent effect	407	–	–	–	–	–	–	–	–
C=C(CC[C@@H](C(=O)O)[C@H]1C[C@H](OC(C)=O)[C@@]2(C)C3=C(CC[C@]12C)[C@@]1(C)CCC(=O)C(C)(C)[C@@H]1CC3)C(C)C	Dose-dependent effect	25	Active	Dose-dependent effect	Active	Active	Active	–	–	–
C=C(CC[C@@H](C(=O)O)[C@H]1CC[C@@]2(C)C3=C(CC[C@]12C)[C@@]1(C)CC[C@H](OC(C)=O)C(C)(C)[C@@H]1CC3)C(C)C [ACETYL EBURICOIC ACID]	Dose-dependent effect	15	Active	Dose-dependent effect	Active	Active	Active	Active	Active	7
CC(=O)O[C@H]1CC[C@]2(C)C3=C(CC[C@H]2C1(C)C)[C@]1(C)CC[C@H]([C@@H](CCC=C(C)C)C(=O)O)[C@@]1(C)CC3 [ACETYL TRAMETENOLIC ACID]	Dose-dependent effect	31	Active	Dose-dependent effect	Active	–	Active	Active	–	–
C=C(CC[C@@H](C(=O)O)[C@H]1CC[C@@]2(C)C3=C(CC[C@]12C)[C@@]1(C)CC[C@H](O)C(C)(C)[C@@H]1CC3)C(C)C [EBURICOIC ACID]	Dose-dependent effect	25	Active	Dose-dependent effect	Active	–	Active	–	–	–
C=C(CC[C@@H](C(=O)O)[C@H]1C[C@H](O)[C@@]2(C)C3=C(CC[C@]12C)[C@@]1(C)CC[C@H](O)C(C)(C)[C@@H]1CC3)C(C)C [SULFURENIC ACID]	Dose-dependent effect	14	–	–	–	–	–	–	–	–
C[C@H]1[C@H](C)CC[C@]2(C(=O)O)CC[C@]3(C)C(=CC[C@@H]4[C@@]5(C)CC[C@H](O)C(C)(C)[C@@H]5CC[C@]43C)[C@H]12 [URSOLIC ACID]	Dose-dependent effect	21	–	–	–	–	–	–	–	–
